Published values of several laboratories.
Lines come from different studies, so protocols differ.
Observed: enzyme activity
Action: inhibitor
KIT D816V: Mast/stem cell growth factor receptor Kit (KIT, Homo sapiens, UniProt P10721, D816V)
KIT T670I: Mast/stem cell growth factor receptor Kit (KIT, Homo sapiens, UniProt P10721, T670I)
KIT: Mast/stem cell growth factor receptor Kit (KIT, Homo sapiens, UniProt P10721)

Compound	target	assay	setting	inhibition [%]
CS(=O)(=O)Nc1cccc(-c2csc(NC(=O)CSc3nc4nccnc4c(=O)n3CCc3ccccc3)n2)c1	KIT D816V		10 µM	-1
COc1cc2ncnc(Nc3ccc(Oc4ccccc4)c(C)c3C)c2cc1OC	KIT T670I		1 µM	-7
CN(C)C1CCN(CC#Cc2nn(C3CCCC3)c3nc(NCc4ccccc4)ncc23)C1 (stereo not shown)	KIT	FRET	0.1 µM	1
CC/C(=N\NC(=O)NCc1cccc(O)c1)c1ccc(O)c(C)c1O	Mast/stem cell growth factor receptor Kit (KIT, Homo sapiens, UniProt P10721, V654A)		0.1 µM	-0.5
O=C(CSc1nc2nccnc2c(=O)n1CCc1ccccc1)Nc1nccs1	KIT D816V		10 µM	6
COc1cc2ncnc(Nc3ccc(Oc4ccccc4)cc3C)c2cc1OC	KIT T670I		1 µM	-9
COc1cc(-c2cc(-c3ccc(N4CCNCC4)cc3)cnc2N)cc(OC)c1OC	KIT T670I		0.1 µM	3
COc1cc2nccc(Oc3ccc(NC(=O)c4c5n(n(-c6ccc(F)cc6)c4=O)CCCC5)cc3)c2cc1OC	KIT		0.1 µM	-1
CN1CC(Oc2cnc(C#N)cc2-c2ccn3nc(NC(=O)C4CC4)cc3c2)C1	KIT		1 µM	4
C=CC(=O)Nc1cc(Nc2nccc(Nc3cc(Cl)c(F)cc3C(C)(C)O)n2)c(OC)cc1N1CC[C@@H](N(C)C)C1	KIT		1 µM	2
